From PMC3109609 (Journal of medicinal chemistry, 2010)
“And” between values parts separate entries of the source, which are not always exact repeats. Identical values can stand only once.

Experiments:
[1] = biological target: human ΔF508-CFTR (Homo sapiens, UniProt P13569, DEL508-508); experiment: ΔF508-CFTR corrector activity assay; format: cell-based; conditions: concentration-dependent increase in I− influx in FRT ΔF508-CFTR cells
[2] = format: physicochemical
How it was run: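 Reverse-phase HPLC retention time gave log k (capacity factor). A calibration line of log k against known logP was built from reference compounds and used to convert each test compound's log k to logP.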

ΔF508-CFTR corrector activity (in words) [1] | chromatographic logP [2] | logP difference versus bithiazole 1 (lower) ([2]; 14h compared with bithiazole CF corrector 1) | SMILES
relatively low activity |  |  | COc1ccc(NC(=O)c2cc(-c3sc(NC(=O)C(C)(C)C)nc3C)n(-c3ccc(Br)cc3)n2)cc1 [11d, 1-(4-Bromophenyl)-N-(4-methoxyphenyl)-5-(4-methyl-2-pivalamidothiazol-5-yl)-1H-pyrazole-3-carboxamide]
 | 4.1 | 1.2 log units and ~ 1.2 log units | COc1ccc(Cl)cc1Cn1nc(-c2sc(NC(=O)C(C)(C)C)nc2C)cc1C(=O)N1CCOCC1 [14h, N-(5-(1-(5-chloro-2-methoxybenzyl)-5-(morpholine-4-carbonyl)-1H-pyrazol-3-yl)-4-methylthiazol-2-yl)pivalamide]
retains corrector activity | 3.5 |  | COc1ccc(Cl)cc1Cn1nc(-c2sc(NC(=O)C(C)(C)C)nc2C)cc1C(=O)NCCO [14j, 1-(5-chloro-2-methoxybenzyl)-N-(2-hydroxyethyl)-3-(4-methyl-2-pivalamidothiazol-5-yl)-1H-pyrazole-5-carboxamide]
 | > 5 |  | COc1ccc(Cl)cc1Nc1nc(-c2sc(NC(=O)C(C)(C)C)nc2C)cs1 [compound 1, reference compound]
